Source: PubChem BioAssay (The Scripps Research Institute Molecular Screening Center)
V1aR counter: counter-screen for oxytocin receptor agonists: human V1a receptor agonists. 320,000 tested, 0.25% active. AID 2797. activation, % at 3 µM. CHO-V1R cells, Fluo-8 calcium fluorescence, agonist mode; 0% DMSO, 100% 3 nM vasopressin. P37288;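 active means activation above the mean activation of all tested compounds plus 3 SD, per screening run, cut at about 20% in these data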;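 further: signal is peak over basal fluorescence ratio across a 100 second FLIPR read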
TAAR1 ag: human TAAR1 agonism. CHO RD-HGA16 TAAR1, Fluo-8 calcium fluorescence; vehicle wells 0%, saturating PEA agonist 100%. Q96RJ0. 360,000 tested, 0.99% active. AID 624467. activation, % at 3 µM;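 active means activation above the mean activation of all test compounds in the run plus 3 SD, cut at about 38% in these data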
Target sequence (Q96RJ0 whole entry, looked up): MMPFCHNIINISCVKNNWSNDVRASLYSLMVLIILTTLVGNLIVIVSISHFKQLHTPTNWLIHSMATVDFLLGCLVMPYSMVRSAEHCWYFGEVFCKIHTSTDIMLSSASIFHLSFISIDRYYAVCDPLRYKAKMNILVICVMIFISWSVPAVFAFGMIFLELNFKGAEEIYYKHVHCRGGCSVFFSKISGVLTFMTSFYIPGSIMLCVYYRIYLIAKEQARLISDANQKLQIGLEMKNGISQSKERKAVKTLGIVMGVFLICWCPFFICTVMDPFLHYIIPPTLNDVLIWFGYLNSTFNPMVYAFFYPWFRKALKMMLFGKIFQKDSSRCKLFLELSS
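Assay system: CHO-derived RD-HGA16 cells with stable Gα16 and human TAAR1; timing: 17-24 h seeding, 75 min 37 °C dye, 30 min RT; read-out: % activation from peak over basal fluorescence ratio, DMSO-to-PEA scaled; measured by: kinetic Fluo-8 calcium fluorescence; benchmarks: low control DMSO, high control PEA (EC100); doses: 3 µM single concentration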
OXTR potentiate: potentiates the human oxytocin receptor response. P30559. CHO-OTR cells, Fluo-8 calcium fluorescence, potentiator mode; 0% = oxytocin EC15, 100% = EC100. activation, % at 3 µM. 320,000 tested, 0.061% active;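 active means activation above that plate's cutoff, the mean activation of tested compounds plus 3 SD, cut at about 6.6% in these data, passing the limit was not always enough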;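 further: 100% uses oxytocin at 75 nM as the full agonist control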
Target sequence (P30559 whole entry, looked up): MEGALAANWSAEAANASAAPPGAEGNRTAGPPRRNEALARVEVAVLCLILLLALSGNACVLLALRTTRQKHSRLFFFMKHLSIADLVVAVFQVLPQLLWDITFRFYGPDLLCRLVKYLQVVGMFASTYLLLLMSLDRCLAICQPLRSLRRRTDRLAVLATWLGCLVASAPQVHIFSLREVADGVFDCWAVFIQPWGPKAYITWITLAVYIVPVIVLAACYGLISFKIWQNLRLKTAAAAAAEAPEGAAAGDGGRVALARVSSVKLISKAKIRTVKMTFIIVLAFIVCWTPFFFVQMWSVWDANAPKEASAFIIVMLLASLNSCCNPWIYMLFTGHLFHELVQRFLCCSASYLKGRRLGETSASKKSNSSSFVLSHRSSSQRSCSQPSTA
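Material: human OTR in CHO cells. Compound: 3.0 µM, one dose. Timing: compound 6 min at room temperature before oxytocin, 100 s read. Evaluation: % activation of max/min ratio relative to oxytocin controls. Replication: single well per compound, singlicate. Signal: Fluo-8 calcium dye fluorescence.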
TAAR1 antagonist: human TAAR1 antagonism; CHO RD-HGA16 TAAR1, Fluo-8 calcium fluorescence, antagonist; 360,000 tested, 1.5% active; Q96RJ0; inhibition, % at 3 µM;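 active means inhibition above a per-plate cutoff, the mean inhibition of test compounds on that plate plus 3 SD, cut at about 49% in these data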;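 further: 0% = DMSO plus EC80 beta-PEA response and 100% = DMSO alone without agonist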
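Test system – hTAAR1-expressing CHO RD-HGA16 cells, Gα16-coupled · Also added – β-PEA at EC80 concentration, post-compound challenge · Compound – 3 µM, single point · Incubation – dye loading 75 min at 37 °C, then 30 min room temperature · Measured by – Fluo-8 intracellular calcium dye fluorescence, real-time kinetic reads · Benchmarks – vehicle and agonist controls · Replicates – singlicate, one well per test compound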
OXTR ag: agonists of human oxytocin receptor | P30559 | CHO-OTR cells, Fluo-8 calcium fluorescence; normalized: DMSO 0%, oxytocin 100% | activation, % at 3 µM | 320,000 tested, 0.32% active | AID 2435;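 active means activation above the mean of all tested compounds plus 3 SD, cutoff set per screening run, cut at about 20% in these data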;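 further: peak over basal fluorescence ratio from a 100 s FLIPR kinetic read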
TAAR1 ag confirm: confirmation of human TAAR1 agonists. AID 651783. 2,400 tested, 82% active. activation, % at 3 µM. CHO RD-HGA16 TAAR1, Fluo-8 calcium fluorescence; scaled: DMSO 0%, maximal phenethylamine 100%. shares compounds with TAAR1 ag;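 active means activation above a cutoff set at the run's mean compound activation plus 3 SD, cut at about 39% in these data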
Ga16 nonsel ag: counter-screen for TAAR1 agonists: nonselective agonists in parental cells; shares compounds with TAAR1 ag; CHO-Ga16 parental, Fluo-8 calcium fluorescence; normalized to maximal ATP response, DMSO zero; activation, % at 3 µM; 2,400 tested, 50% active; AID 651787;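 active means activation above the run cutoff, the mean activation over all tested wells plus 3 SD, cut at about 12% in these data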;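 further: 0% = DMSO wells and 100% = maximal ATP response on the peak over basal ratio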
TAAR1 desensitize: counter-screen for human TAAR1 agonists: agonists that desensitize TAAR1. shares compounds with TAAR1 ag. CHO RD-HGA16 hTAAR1, Fluo-8 calcium, beta-PEA response inhibition. inhibition, % at 3 µM. 2,400 tested, 46% active;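 active means inhibition above the run cutoff, the mean inhibition of all test compounds plus 3 SD, cut at about 49% in these data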;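 further: beta-PEA stimulus applied at its EC80; loss of beta-PEA calcium signal after compound pretreatment read as receptor desensitization; 0% = DMSO with beta-PEA at EC80 and 100% = DMSO alone without agonist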
Ga16 antag count: nonselective Ga16 antagonist in TAAR1 agonist counter-screen; AID 651952; shares compounds with TAAR1 ag; 2,400 tested, 39% active; inhibition, % at 3 µM; CHO-Ga16 ATP-induced calcium, Fluo-8 fluorescence;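 active means inhibition above the plate's mean compound inhibition plus 3 SD, computed per plate, cut at about 22% in these data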;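 further: 0% = EC80 ATP with DMSO and 100% = DMSO wells without ATP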
Active calls of the source: *; . = no result given. Most compounds without a hit are left out; they make up all but 2.3% or so of the library.

SMILES	V1aR counter	TAAR1 ag	OXTR potentiate	TAAR1 antagonist	OXTR ag	TAAR1 ag confirm	Ga16 nonsel ag	TAAR1 desensitize	Ga16 antag count
Cc1cc([N+](=O)[O-])nn1CC(=O)N1CCc2ccccc2C1	0.4	61.2*	0.2	-1.6	-0.4	44.6*	7.9	11.9	5.3
O=C(NCCc1ccccc1)C1CCN(C(=O)c2ccc([N+](=O)[O-])cc2)CC1	0.9	.	-5.8	.	0.1	.	4.9	.	0.2
Cc1ccc(NC(=O)Cn2cccc2)cc1C	-0.1	7.6	-1.8	11.6	-0.9	.	.	.	.
CSc1nnc(C)c(=O)n1COC(=O)COc1ccccc1C	0.1	0.7	-0.9	4.1	-1.3	.	.	.	.
Cc1ccc(NS(=O)(=O)c2ccc(NC(=O)N3CCCCC3)cc2)cc1	13.4	52.5*	-13.7	-4.2	10.5	46.0*	13.9*	15.4	21.2
O=C(NCCc1ccccc1)c1ccc(CS(=O)(=O)Cc2ccccc2F)o1	1.0	55.5*	-2.7	32.4	1.4	83.3*	6.2	66.4*	9.3
O=C(Nc1ccc(Cl)cc1)c1ccc(S(=O)(=O)N2CCOCC2)cc1	8.3	1.2	-12.0	10.9	6.8	.	.	.	.
COc1ccc(/C=C/C(=O)c2ccc([N+](=O)[O-])o2)cc1OC	0.1	58.9*	9.5	42.0	1.9	46.7*	16.7*	49.0*	31.0*
CCc1ccc(C(=O)NCc2ccc(Cl)cc2)cc1	-1.0	64.6*	-3.3	33.3	-2.4	2.5	21.5*	7.6	15.5
O=C(NCCCNC(=O)c1ccc(F)cc1)c1ccc(F)cc1	-0.2	-1.8	-5.0	-12.6	-0.6	.	.	.	.
CC1CCN(CCCOc2ccc(OCc3ccccc3)cc2)CC1	4.7	59.1*	-10.1	17.6	6.7	40.7*	23.6*	20.9	23.1*
OCC[C@H]1C[C@H](O)[C@@H](O)[C@@]2(Cc3ccccc3O2)O1	0.9	6.2	-0.7	8.6	1.7	.	.	.	.
COc1ccc(NC(=S)N2CCc3ccccc3C2)cc1OC	1.8	.	-6.1	.	1.1	.	7.0	.	4.0
N=c1c2c(-c3ccccc3)c(-c3ccccc3)n(Cc3ccccc3)c2ncn1CCO	11.7	59.4*	-16.5	-14.7	3.5	49.5*	20.2*	14.7	11.9
COc1ccc(C2C(C(=O)NCc3ccco3)CCC(=O)N2c2ccc(OC)cc2)cc1 (stereo not given)	-0.2	2.1	-16.6	-4.4	-0.7	.	.	.	.
FC(F)(F)c1cc(CCN2CCNC[C@@H]2CC2CCCCC2)cc(C(F)(F)F)c1	11.7	61.2*	8.2	43.1	10.1	52.3*	60.4*	27.1	68.4*
CCOC(=O)/C(C#N)=C(/C)c1ccc(OC)cc1	-0.8	1.8	-6.7	-3.5	0.3	.	.	.	.
Cc1ccc(Oc2ccc(Cl)cc2NC(=O)c2cnccn2)cc1	0.1	2.0	-10.5	-1.4	-1.1	.	.	.	.
COc1ccc(-c2csc(NC(=O)Cc3ccccc3F)n2)cc1OC	7.0	10.2	-15.9	34.3	2.1	.	.	.	.
COc1cc2c(-c3ccc(O)cc3)nc3c(c(C)nn3-c3ccccc3)c2cc1OC	7.3	40.5*	-5.2	50.3*	2.9	21.8	14.4*	49.0*	38.4*
CCc1c(Cc2cccc(F)c2)ncn1CCc1ccccc1OC	.	39.6*	.	-17.8	.	50.4*	4.5	14.8	12.8
Nc1ccc2c3c(cccc13)C(=O)N(c1ccccc1)C2=O	.	403.3*	.	85.0*	.	175.6*	146.6*	52.6*	49.7*
O=C(Cc1ccc(NC(=O)C2CCCN(C(=O)C3CCC3)C2)cc1)Nc1cccc(C(=O)N2CCCCC2)c1 (stereo not given)	.	1.6	.	-15.0	.	.	.	.	.
COc1ccc(N(CC(=O)NCCSC2CCCCC2)S(=O)(=O)c2ccccc2)c(OC)c1	1.1	-2.1	-14.6	34.0	-0.5	.	.	.	.
O=C(/C=C/c1ccco1)Nc1ccccc1N1CCCCC1	-0.1	6.2	2.3	-1.6	-1.9	.	.	.	.
SMILES	V1aR counter	TAAR1 ag	OXTR potentiate	TAAR1 antagonist	OXTR ag	TAAR1 ag confirm	Ga16 nonsel ag	TAAR1 desensitize	Ga16 antag count
Fc1ccc(NC(=S)N2CCOCC2)c(F)c1	0.9	-0.4	3.1	2.4	-0.4	.	.	.	.
c1ccc(CCN2CN(CCCN3CCOCC3)c3nc4ccccc4n3C2)cc1	-0.3	.	-0.9	.	0.2	.	-0.1	.	10.7
Cc1ccccc1-c1nc(CS(=O)(=O)CC(=O)NCCc2ccccc2)c(C)o1	3.7	71.8*	-12.1	23.7	3.9	75.5*	4.3	62.6*	15.9
O=C(NCC(O)c1ccc([N+](=O)[O-])cc1)c1cccc(S(=O)(=O)N2CCOCC2)c1 (stereo not given)	0.1	4.2	-5.3	-17.4	0.1	.	.	.	.
O=C(O)C1C(C(=O)O)C1(c1ccccc1)c1ccccc1 (stereo not given)	0.4	0.4	8.8	4.0	1.1	.	.	.	.
Cc1ccc2c(c1)CCCN2C(=O)c1cccs1	-1.1	11.8	1.8	-15.4	-1.6	.	.	.	.
CCOc1ccc(N/C(=N/c2nc(C)cc(C)n2)NC(=O)CC)cc1	0.2	5.3	-1.2	-34.5	-0.5	.	.	.	.
COc1ccc(CN2C(=O)C(CC(=O)NCCc3ccccn3)CC(C(=O)N(C)C)=C2C)cc1 (stereo not given)	.	46.4*	.	-5.6	.	61.8*	-0.5	11.7	4.5
Cc1ccc(NC(=S)NC(=O)Cc2ccccc2)c(O)c1	.	65.8*	.	47.4	.	72.6*	27.0*	42.6	24.0*
CC(C)NS(=O)(=O)c1ccc(NC(=O)C(C)Oc2ccc(C(=O)c3ccccc3)cc2)cc1 (stereo not given)	66.2*	122.9*	-17.5	105.2*	54.0*	121.6*	84.5*	104.5*	85.6*
Cc1cc(C)nc(/N=C(\N)Nc2ccc(SC(F)F)cc2)n1	28.4*	101.9*	-10.4	94.6*	31.8*	98.6*	63.1*	98.3*	69.4*
Cc1cc(N2CCCC2)c(F)cc1/C=C\[N+](=O)[O-]	.	192.9*	.	81.4*	.	61.4*	68.1*	59.8*	70.1*
O=C(CCCC(=O)NN=Cc1ccc(Cl)cc1Cl)NN=Cc1ccc(Cl)cc1Cl	.	4.1	.	-13.7	.	.	.	.	.
